According to ChEMBL document CHEMBL4308843, “Identification of ABX-1431, a Selective Inhibitor of Monoacylglycerol Lipase and Clinical Candidate for Treatment of Neurological Disorders” (J Med Chem, 2018):
Activity calls are given as the source filed them. The calls are words filed in the database; no cut-off is given here.

molecular target: T1, Monoacylglycerol lipase ABHD6 (Homo sapiens, UniProt Q9BV23); assay: Inhibition of ABHD6 derived from human PC3 cell lysates preincubated for 30 mins followed by JW912 addition after 30 mins by gel-based ABPP assay; type: subcellular, Lysate; settings: not given
T1 sequence (Q9BV23 whole entry): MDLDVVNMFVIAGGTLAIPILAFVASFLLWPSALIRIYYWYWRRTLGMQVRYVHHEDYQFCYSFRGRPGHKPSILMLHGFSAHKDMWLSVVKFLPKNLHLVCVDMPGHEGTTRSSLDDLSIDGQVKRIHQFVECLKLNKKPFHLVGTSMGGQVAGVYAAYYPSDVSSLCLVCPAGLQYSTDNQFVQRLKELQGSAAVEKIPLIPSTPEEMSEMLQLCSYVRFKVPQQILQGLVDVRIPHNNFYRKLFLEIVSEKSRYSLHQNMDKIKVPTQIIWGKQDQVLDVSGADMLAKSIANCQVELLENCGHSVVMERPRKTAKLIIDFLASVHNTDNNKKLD

| Compound | IC50 [nM] |
| --- | --- |
| Cc1cc(Cl)ccc1C(c1ccc(Cl)cc1C)N1CCN(C(=O)OC(C(F)(F)F)C(F)(F)F)CC1 | > 10000 |
| O=C(OC(C(F)(F)F)C(F)(F)F)N1CCN(Cc2cc(Cl)ccc2N2CCOCC2)CC1 | > 10000 |

molecular target: T2, Monoglyceride lipase (Mus musculus, UniProt O35678); assay: Inhibition of MGLL derived from mouse brain homogenates preincubated for 30 mins followed by JW912 addition after 30 mins by gel-based ABPP assay; type: tissue-based; settings: not given
T2 sequence (O35678 whole entry): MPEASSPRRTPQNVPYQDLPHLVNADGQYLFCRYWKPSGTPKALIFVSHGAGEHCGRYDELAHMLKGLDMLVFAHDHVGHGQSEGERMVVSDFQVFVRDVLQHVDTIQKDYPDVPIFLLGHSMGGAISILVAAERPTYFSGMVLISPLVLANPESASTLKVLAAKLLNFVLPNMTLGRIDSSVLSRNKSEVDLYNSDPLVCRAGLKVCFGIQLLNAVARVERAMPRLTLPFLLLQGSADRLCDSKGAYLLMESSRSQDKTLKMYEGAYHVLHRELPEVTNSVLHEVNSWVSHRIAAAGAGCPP

| Compound | IC50 [nM] |
| --- | --- |
| O=C(OC(C(F)(F)F)C(F)(F)F)N1CCN(Cc2ccc(Cl)cc2N2CC[C@H]3CCCN3C2)CC1 | 66 |
| O=C(OC(C(F)(F)F)C(F)(F)F)N1CCN(Cc2ccc(C(F)(F)F)cc2N2CC[C@@H](O)C2)CC1 | 8 |
| O=C(OC(C(F)(F)F)C(F)(F)F)N1CCN(Cc2ccc(C(F)(F)F)cc2N2CCC3(CCOCC3)C2)CC1 | 24 |
| O=C(OC(C(F)(F)F)C(F)(F)F)N1CCN(Cc2ccc(C(F)(F)F)cc2N2CC3COCC3C2)CC1 (centres undefined) | 17 |
| O=C(OC(C(F)(F)F)C(F)(F)F)N1CCN(Cc2ccc(C(F)(F)F)cc2N2CCCCC2)CC1 | 130 |
| O=C(OC(C(F)(F)F)C(F)(F)F)N1CCN(Cc2ccc(Cl)cc2N2CCCCC2)CC1 | 120 |
| C#Cc1ccc(CN2CCN(C(=O)OC(C(F)(F)F)C(F)(F)F)CC2)c(N2CCCC2)c1 | 159 |
| CN1CC2CN(c3cc(C(F)(F)F)ccc3CN3CCN(C(=O)OC(C(F)(F)F)C(F)(F)F)CC3)CC2C1 (centres undefined) | 239 |
| O=C(OC(C(F)(F)F)C(F)(F)F)N1CCN(Cc2ccc(C(F)(F)F)cc2N2CC[C@H](O)C2)CC1 | 15 |

molecular target: T3, Platelet-activating factor acetylhydrolase (Homo sapiens, UniProt Q13093); assay: Inhibition of PLA2G7 derived from human PC3 cell lysates preincubated for 30 mins followed by JW912 addition after 30 mins by gel-based ABPP assay; type: subcellular, Lysate; settings: not given
T3 sequence (Q13093 whole entry): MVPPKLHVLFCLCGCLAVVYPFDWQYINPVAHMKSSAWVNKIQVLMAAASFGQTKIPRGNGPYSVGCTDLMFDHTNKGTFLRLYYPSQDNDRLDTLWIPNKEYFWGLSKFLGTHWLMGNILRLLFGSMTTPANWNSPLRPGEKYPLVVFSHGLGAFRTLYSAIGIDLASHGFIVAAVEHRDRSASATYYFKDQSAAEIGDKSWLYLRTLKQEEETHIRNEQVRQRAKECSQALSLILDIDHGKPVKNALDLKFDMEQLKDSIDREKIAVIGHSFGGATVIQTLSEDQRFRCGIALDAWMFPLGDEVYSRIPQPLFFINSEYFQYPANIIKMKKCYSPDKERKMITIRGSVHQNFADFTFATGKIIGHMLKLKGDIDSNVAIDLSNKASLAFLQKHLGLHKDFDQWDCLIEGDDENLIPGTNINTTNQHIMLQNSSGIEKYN

| Compound | IC50 [nM] |
| --- | --- |
| Cc1cc(Cl)ccc1C(c1ccc(Cl)cc1C)N1CCN(C(=O)OC(C(F)(F)F)C(F)(F)F)CC1 | > 10000 |
| O=C(OC(C(F)(F)F)C(F)(F)F)N1CCN(Cc2cc(Cl)ccc2N2CCOCC2)CC1 | > 10000 |
| O=C(OC(C(F)(F)F)C(F)(F)F)N1CCN(Cc2ccc(C(F)(F)F)cc2N2CCC3(CCOCC3)C2)CC1 | > 1000 |
| O=C(OC(C(F)(F)F)C(F)(F)F)N1CCN(C(c2ccc(Cl)cc2)c2ccc(Cl)cc2)CC1 | > 1000 |
| O=C(OC(C(F)(F)F)C(F)(F)F)N1CCN(Cc2ccc(C(F)(F)F)cc2N2[C@@H]3CC[C@H]2COC3)CC1 | > 1000 |
| O=C(OC(C(F)(F)F)C(F)(F)F)N1CCN(Cc2ccc(Cl)cc2N2CCCCC2)CC1 | > 10000 |
| O=C(OC(C(F)(F)F)C(F)(F)F)N1CCN(Cc2c(Cl)cccc2N2CCOCC2)CC1 | > 10000 |
| O=C(OC(C(F)(F)F)C(F)(F)F)N1CCN(Cc2ccc(C(F)(F)F)cc2N2C[C@H]3CC[C@@H](C2)O3)CC1 | > 1000 |

test system: Mus musculus; assay: In-vivo inhibition of MGLL in ICR mouse brain assessed as target engagement at 5 mg/kg, po measured 4 hrs post dose by gel-based ABPP assay relative to control; type: functional; set-up: scale not given: the % may be the effect or the level left; settings: not given
Summary of the method: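 Mice received a single 5 mg/kg oral gavage dose. Whole brains were collected 4 h post-dose and target engagement was read by gel-based ABPP with FP-Rh probe.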

| Compound | Activity |
| --- | --- |
| O=C(OC(C(F)(F)F)C(F)(F)F)N1CCN(Cc2ccc(Cl)cc2N2CC[C@H]3CCCN3C2)CC1 | 50% |
| O=C(OC(C(F)(F)F)C(F)(F)F)N1CCN(Cc2ccc(C(F)(F)F)cc2N2CC[C@@H](O)C2)CC1 | 100% |
| O=C(OC(C(F)(F)F)C(F)(F)F)N1CCN(Cc2ccc(C(F)(F)F)cc2N2CCC3(CCOCC3)C2)CC1 | 75% |
| O=C(OC(C(F)(F)F)C(F)(F)F)N1CCN(Cc2ccc(Cl)cc2N2CC3CCC(C2)O3)CC1 | 100% |
| O=C(OC(C(F)(F)F)C(F)(F)F)N1CCN(Cc2ccc(C(F)(F)F)cc2N2CC3COCC3C2)CC1 (centres undefined) | 25% |
| O=C(OC(C(F)(F)F)C(F)(F)F)N1CCN(Cc2ccc(C(F)(F)F)cc2N2CCOCC2)CC1 | 100% |
| O=C(OC(C(F)(F)F)C(F)(F)F)N1CCN(Cc2ccc(Cl)cc2N2CCN(CCF)CC2)CC1 | 75% |
| O=C(OC(C(F)(F)F)C(F)(F)F)N1CCN(Cc2ccc(C(F)(F)F)cc2N2[C@@H]3CC[C@H]2COC3)CC1 | 100% |
| O=C(OC(C(F)(F)F)C(F)(F)F)N1CCN(Cc2ccc(C(F)(F)F)cc2N2C[C@H]3CC[C@@H](C2)O3)CC1 | 100% |
| CN1CC2CN(c3cc(C(F)(F)F)ccc3CN3CCN(C(=O)OC(C(F)(F)F)C(F)(F)F)CC3)CC2C1 (centres undefined) | inactive |
| O=C(OC(C(F)(F)F)C(F)(F)F)N1CCN(Cc2ccc(C(F)(F)F)cc2N2CC[C@H](O)C2)CC1 | 75% |

test system: not listed separately; assay: Intrinsic clearance in human liver microsomes; type: ADME, Microsome; settings: read-out: CLH

| Compound | microsomal CLint [µL/min/mg] |
| --- | --- |
| O=C(OC(C(F)(F)F)C(F)(F)F)N1CCN(Cc2ccc(C(F)(F)F)cc2N2CCOCC2)CC1 | 24 |
| O=C(OC(C(F)(F)F)C(F)(F)F)N1CCN(Cc2ccc(Cl)cc2N2CCCC2)CC1 | 34 |
| O=C(OC(C(F)(F)F)C(F)(F)F)N1CCN(Cc2cccc(Cl)c2N2CCOCC2)CC1 | 76 |
| O=C(OC(C(F)(F)F)C(F)(F)F)N1CCN(Cc2ccc(Cl)cc2N2CCOCC2)CC1 | 45 |
